How the values were obtained:
[1] = tested on: Mammalian orthoreovirus 1; experiment: Antiviral activity against Reovirus-1 infected in african green monkey Vero cells assessed as inhibition of virus-induced cytopathogenicity; format: functional, organism-based; conditions: Mammalian orthoreovirus 1, Vero
Summary of the method: (§1)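 Confluent HEL, Vero or HeLa monolayers were infected with 100 CCID50 of virus while exposed to fivefold serial dilutions of compound. Virus-induced cytopathicity was scored when it reached completion in untreated infected controls. The EC50 is the concentration that inhibits cytopathicity by 50%.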

Sindbis virus = experiment: Antiviral activity against Sindbis virus infected in african green monkey Vero cells assessed as inhibition of virus-induced cytopathogenicity; format: functional, organism-based; summary of the method: as §1
Punta Toro virus = experiment: Antiviral activity against Punta Toro virus infected in african green monkey Vero cells assessed as inhibition of virus-induced cytopathogenicity; format: functional, organism-based
Summary of the method: (§2)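 Confluent HEL, Vero or HeLa monolayers were infected with 100 CCID50 of virus while exposed to fivefold serial dilutions of compound. Virus-induced cytopathicity was scored when it reached completion in untreated infected controls.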

Influenza A virus [2] = experiment: Antiviral activity against Influenza A virus H3N2 infected in MDCK cells assessed as inhibition of virus-induced cytopathogenicity; format: functional, organism-based
Summary of the method: (§3)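 Nearly confluent MDCK cultures were infected while exposed to fivefold serial dilutions of compound. Cytopathicity was scored when it reached completion in untreated infected controls. The EC50 is the concentration that inhibits virus-induced cytopathicity by 50%.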

Influenza A virus [3] = experiment: Antiviral activity against influenza A virus H1N1 infected in MDCK cells assessed as inhibition of virus-induced cytopathogenicity; format: functional, organism-based; summary of the method: as §3
Influenza B virus = experiment: Antiviral activity against influenza B virus infected in MDCK cells assessed as inhibition of virus-induced cytopathogenicity; format: functional, organism-based; summary of the method: as §3
[4] = Cytotoxicity against HEL cells assessed as morphological changes by microscopic analysis; format: cell-based; conditions: human
Summary of the method: (§4)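 Confluent HEL, Vero or HeLa cultures, or near-confluent MDCK cultures, exposed to fivefold compound dilutions in parallel with the antiviral cytopathicity tests. MCC is the lowest concentration causing microscopically visible alteration of cell morphology.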

[5] = Cytotoxicity against human HeLa cells assessed as morphological changes by microscopic analysis; format: cell-based; summary of the method: as §4
[6] = Cytotoxicity against african green monkey Vero cells assessed as morphological changes by microscopic analysis; format: cell-based; conditions: chlorocebus sabaeus; summary of the method: as §4
[7] = Cytotoxicity against MDCK cells assessed as morphological changes by microscopic analysis; format: cell-based, Canis lupus familiaris; conditions: dog; summary of the method: as §4
L1210 = experiment: Cytostatic activity against mouse L1210 cells after 2 days by coulter counter analysis; format: functional, cell-based; conditions: L1210, 48 h
Summary of the method: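 L1210 cells at 300,000–500,000 cells/mL were mixed 1:1 with compound dilutions and incubated for 2 days at 37 °C. Cells were counted with a Coulter counter. The IC50 is the concentration that inhibits proliferation by 50%.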

Human betaherpesvirus 5 [8] = experiment: Antiviral activity against Human cytomegalovirus AD169 infected in HEL cells assessed as inhibition of virus-induced cytopathogenicity after 7 days by Giemsa staining-based microscopic analysis; format: functional, organism-based; conditions: Human betaherpesvirus 5, AD169, HEL, 168 h
Summary of the method: (§5)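 Confluent HEL fibroblasts infected with strains AD-169 and Davis at 100 PFU per well. After 2 h adsorption, residual virus removed and medium with test compound added, in duplicate. Incubated 7 days at 37 °C. Cytopathogenicity scored microscopically after ethanol fixation and Giemsa staining. EC50 read from graphic plots of % cytopathogenicity versus concentration.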

Human betaherpesvirus 5 [9] = experiment: Antiviral activity against Human cytomegalovirus Davis infected in HEL cells assessed as inhibition of virus-induced cytopathogenicity after 7 days by Giemsa staining-based microscopic analysis; format: functional, organism-based; conditions: Human betaherpesvirus 5, Davis, 168 h; summary of the method: as §5
Human alphaherpesvirus 3 [10] = experiment: Antiviral activity against Varicella zoster virus OKA infected in HEL cells assessed as reduction in viral plaque formation after 5 days relative to control; format: functional, cell-based; conditions: Human alphaherpesvirus 3, strain Oka vaccine, 120 h
Summary of the method: (§6)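 Confluent HEL cells were inoculated with 20 PFU VZV per well (Oka wild type or thymidine kinase-deficient 07-1). Residual virus was removed after 2 h and compound dilutions were added in duplicate. The EC50 is the concentration that reduces plaque formation by 50% after 5 days relative to untreated controls.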

Human alphaherpesvirus 3 [11] = experiment: Antiviral activity against Varicella zoster virus 07/1 infected in HEL cells assessed as reduction in viral plaque formation after 5 days relative to control; format: functional, organism-based; conditions: Human alphaherpesvirus 3, 07/1, HEL, 120 h; summary of the method: as §6
Human alphaherpesvirus 1 [12] = experiment: Antiviral activity against Herpes simplex virus 1 KOS infected in HEL cells assessed as inhibition of virus-induced cytopathogenicity; format: functional, organism-based; conditions: Human alphaherpesvirus 1, KOS; summary of the method: as §1
Human alphaherpesvirus 1 [13] = experiment: Antiviral activity against thymidine kinase-deficient Herpes simplex virus 1 infected in HEL cells assessed as inhibition of virus-induced cytopathogenicity; format: functional, organism-based; conditions: Human alphaherpesvirus 1, HEL
Summary of the method: (§7)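 Confluent cell monolayers (Vero for parainfluenza-3, HEL for HSV-1 TK−) inoculated with 100 CCID50 of virus alongside fivefold compound dilutions. Cytopathicity recorded once complete in untreated infected controls. EC50 is the concentration inhibiting virus-induced cytopathicity by 50%.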

Human alphaherpesvirus 2 = experiment: Antiviral activity against Herpes simplex virus 2 G infected in HEL cells assessed as inhibition of virus-induced cytopathogenicity; format: functional, organism-based; conditions: Human alphaherpesvirus 2, strain G; summary of the method: as §1
[14] = tested on: Vesicular stomatitis virus; experiment: Antiviral activity against Vesicular stomatitis virus infected in HEL cells assessed as inhibition of virus-induced cytopathogenicity; format: functional, organism-based; summary of the method: as §2
[15] = tested on: Vesicular stomatitis virus; experiment: Antiviral activity against Vesicular stomatitis virus infected in HeLa cells; format: functional, organism-based; summary of the method: as §1
Coxsackievirus B4 [16] = experiment: Antiviral activity against Coxsackie virus B4 infected in HeLa cells; format: functional, organism-based; conditions: Enterovirus B; summary of the method: as §2
[17] = tested on: Respiratory syncytial virus; experiment: Antiviral activity against Respiratory syncytial virus infected in HeLa cells; format: functional, organism-based; conditions: human respiratory syncytial virus; summary of the method: as §1
[18] = tested on: Human immunodeficiency virus 1; experiment: Antiviral activity against Human immunodeficiency virus 1 3B infected in human CEM cells assessed as inhibition of virus-induced giant cell formation after 4 days by microscopic analysis; format: functional, organism-based; conditions: CCRF-CEM, 96 h
Summary of the method: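 CEM cells at about 3 × 10^5 cells/cm3 were infected with 100 CCID50/ml of virus and seeded into wells containing compound dilutions. After 4 days at 37 °C, giant cell formation was assessed under the microscope.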

[19] = tested on: Human immunodeficiency virus 2; experiment: Antiviral activity against Human immunodeficiency virus 2 ROD infected in human CEM cells assessed as inhibition of virus-induced giant cell formation after 4 days by microscopic analysis; format: functional, organism-based; conditions: Human immunodeficiency virus 2, ISOLATE ROD, CCRF-CEM, 96 h
Summary of the method: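 CEM cells (~3 × 10^5 cells/cm3) infected with 100 CCID50 of HIV-2(ROD) per ml and seeded into microtiter wells holding compound dilutions. Incubated 4 days at 37 °C. Giant cell formation examined microscopically.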

Human respirovirus 3 = experiment: Antiviral activity against Parainfluenza-3 virus infected in african green monkey Vero cells assessed as inhibition of virus-induced cytopathogenicity; format: functional, organism-based; conditions: Human respirovirus 3, Vero; summary of the method: as §7
Coxsackievirus B4 [20] = experiment: Antiviral activity against Coxsackie virus B4 infected in african green monkey Vero cells assessed as inhibition of virus-induced cytopathogenicity; format: functional, organism-based; conditions: Enterovirus B; summary of the method: as §1

Structure (SMILES)	EC50 [1]	EC50 (Sindbis virus)	EC50 (Influenza A virus [2])	EC50 (Influenza A virus [3])	EC50 (Influenza B virus)	MCC [4]	MCC [5]	MCC [6]	MCC [7]	IC50 (L1210)	EC50 (Human betaherpesvirus 5 [8])	EC50 (Human betaherpesvirus 5 [9])	EC50 (Human alphaherpesvirus 3 [10])	EC50 (Human alphaherpesvirus 1 [12])	EC50 (Human alphaherpesvirus 2)	EC50 [15]	EC50 [18]	EC50 [19]	EC50 (Human respirovirus 3)	EC50 (Coxsackievirus B4 [20])	other results
Nc1nc2c(sc3ncn([C@H]4C[C@H](O)[C@@H](CO)O4)c32)c(=O)[nH]1	> 100 µM	> 100 µM	> 0.16 µM	> 0.16 µM	> 0.16 µM	> 100 µM	100 µM	100 µM	0.8 µM	144 µM	> 100 µM	> 100 µM	71.3 µM	> 100 µM	> 100 µM	100 µM	≥ 250 µM	≥ 250 µM	> 100 µM	> 100 µM	EC50 (Punta Toro virus): > 100 µM; EC50 (Human alphaherpesvirus 3 [11]): 71.3 µM; EC50 (Human alphaherpesvirus 1 [13]): > 100 µM; EC50 [14]: > 100 µM; EC50 (Coxsackievirus B4 [16]): > 100 µM; EC50 [17]: > 100 µM
NC(=O)c1ncn([C@@H]2O[C@H](CO)[C@@H](O)[C@H]2O)n1 [RIBAVIRIN]	> 250 µM	> 250 µM	5.1 µM	2.3 µM	4.5 µM	> 250 µM	> 250 µM	> 250 µM	–	–	–	–	–	> 250 µM	> 250 µM	29 µM	> 50 µM	> 50 µM	85 µM	> 250 µM	–
Nc1ncnc2c1sc1ncn([C@H]3C[C@H](O)[C@@H](CO)O3)c12	100 µM	–	> 4 µM	> 4 µM	> 4 µM	≥ 20 µM	> 100 µM	> 100 µM	20 µM	53 µM	> 4 µM	> 4 µM	8.9 µM	> 20 µM	> 20 µM	> 100 µM	> 10 µM	> 10 µM	> 100 µM	> 100 µM	EC50 (Human alphaherpesvirus 3 [11]): 8.9 µM; EC50 (Human alphaherpesvirus 1 [13]): > 20 µM; EC50 [14]: > 20 µM; EC50 (Coxsackievirus B4 [16]): > 100 µM; EC50 [17]: > 100 µM
